This is a sample that favours compounds with a hit; in the whole collection about 1.7% have one here.
LANA DNA inh: KSHV C-LANA DNA binding inhibition | inhibition, % at 9 µM | AID 504423 | MBP-C-LANA/FAM-LBS DNA binding, fluorescence polarization | 0.078% of 340,000 active;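 active = highest replicate inhibition at or above 60% at 9 µM, even if other replicates fall short; inactive = all replicates below 60% inhibition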;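 also: 0% = neutral control wells and 100% = 4 µM acridine orange control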
Keap1-Nrf2 PPI: inhibitors of human Keap1-Nrf2 protein-protein interaction. 0.15% of 340,000 active. Q14145. Keap1 Kelch-Nrf2 peptide fluorescence polarization, 1536-well. inhibition, % at 9.4 µM; in the data active = inhibition above about 12%;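 also: human Keap1 Kelch domain with fluorescein labeled Nrf2 9mer peptide probe; 0% = neutral control wells and 100% = peptide positive control; higher means more block of Keap1 binding to Nrf2 peptide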
Target sequence (Q14145 whole entry, looked up, the tested form may be a part): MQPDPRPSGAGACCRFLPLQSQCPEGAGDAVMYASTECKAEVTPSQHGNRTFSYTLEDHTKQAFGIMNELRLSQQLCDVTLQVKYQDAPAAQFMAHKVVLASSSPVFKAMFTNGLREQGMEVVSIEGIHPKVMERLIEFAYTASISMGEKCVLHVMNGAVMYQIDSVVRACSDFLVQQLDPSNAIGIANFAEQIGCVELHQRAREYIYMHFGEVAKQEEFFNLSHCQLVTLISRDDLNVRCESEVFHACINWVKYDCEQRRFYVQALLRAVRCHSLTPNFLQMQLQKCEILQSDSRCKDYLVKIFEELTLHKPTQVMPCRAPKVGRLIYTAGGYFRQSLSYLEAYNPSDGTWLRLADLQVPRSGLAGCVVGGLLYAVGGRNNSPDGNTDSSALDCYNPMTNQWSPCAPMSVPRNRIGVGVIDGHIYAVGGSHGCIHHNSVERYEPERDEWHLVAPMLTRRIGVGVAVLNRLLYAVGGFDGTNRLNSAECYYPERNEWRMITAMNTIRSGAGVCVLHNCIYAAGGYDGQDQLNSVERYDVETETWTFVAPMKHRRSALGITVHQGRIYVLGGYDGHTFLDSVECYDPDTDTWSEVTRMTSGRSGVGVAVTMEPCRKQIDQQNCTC
CAL PDZ FP-1: CAL PDZ (human) peptide binding inhibition; 0.92% of 300,000 active; purified CAL PDZ, TMR-peptide fluorescence polarization, 1 h; AID 602252; inhibition, % at 24.9 µM;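 active = mean inhibition of at least 30% with at least half of replicates also reaching 30%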;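 also: 0% = DMSO neutral control and 100% = excess unlabeled competitor peptide PRC23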
APOBEC3G inh: APOBEC3G (human) deaminase inhibition | recombinant A3G, ssDNA deamination FAM/TAMRA fluorescence | 0.28% of 330,000 active | AID 493012 | Q9HC16 | inhibition, % at 20 µM;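 active = inhibition of at least 40% at 20 µM, with no more than 30% in the related APOBEC3A deaminase screen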;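 also: plate controls were DMSO wells with A3G for no effect and wells lacking A3G enzyme for full effect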
A3A deaminase: blocks human APOBEC3A ssDNA deamination; P31941; recombinant A3A, FAM/TAMRA ssDNA deamination fluorescence; inhibition, % at 20 µM; 0.41% of 330,000 active;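 active = at least 40% inhibition at 20 µM here, with at most 30% in a related deaminase screen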;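 also: plate controls were A3A with DMSO for no effect and wells lacking A3A enzyme for full effect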
CAL PDZ FP-2: blocks peptide binding to human CAL PDZ domain; purified CAL PDZ, TMR-peptide fluorescence polarization, 1 h; inhibition, % at 20 µM; 0.02% of 330,000 active; AID 504414;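 active = highest replicate inhibition of at least 40%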;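 also: plate controls were DMSO neutral control wells for no effect and unlabeled competitor peptide control wells for full effect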
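Test system: tagged CAL PDZ domain / Buffer or medium: sodium phosphate/NaCl buffer pH 7.4 with TCEP, IgG, Thesit / Reagent: TMR-labelled reporter peptide T*-PRC34 bound in PDZ groove / Compound dosing: single point, 20 µM / Schedule: 1 h incubation at room temperature before polarization reading / Technique: fluorescence polarization (mP) / Benchmarks: unlabelled peptide, DMSO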
Numbers without * were called inactive; x = not tested or not shown; + = active, no number.

SMILES | LANA DNA inh | Keap1-Nrf2 PPI | CAL PDZ FP-1 | APOBEC3G inh | A3A deaminase | CAL PDZ FP-2
C=CCN(c1ccccc1OC)S(=O)(=O)c1cccc(C(=O)Nc2nnc(C3CC3)s2)c1 | 0 | 0 | 40* | -7 | -4 | -1
COc1ccc(OC)c(NC(=O)CC2SC(=N)N(c3ccccc3)C2=O)c1 (centres undefined) | -1 | -5 | + | -1 | 1 | 0
CCc1ccc(CN(C)C(C)C(=O)NCc2ccccc2)cc1 (centres undefined) | 1 | -5 | 51* | x | x | x
O=C(ON=C1CCSCC1)c1ccccc1 | -1 | -3 | -5 | -4 | -4 | -2
Cc1ccc(NC(=O)c2cc(=O)[nH]c3ccccc23)cc1C | -1 | 0 | -4 | -1 | -6 | -1
COC(=O)CSc1nnc(CNC(=O)c2ccc(OC)c(OC)c2)n1C | -2 | -4 | 38* | 8 | 4 | -2
COCCNC(=O)c1ccc(S(=O)(=O)N2CCCc3ccccc32)cc1 | -1 | -3 | 59* | -8 | -2 | 0
COc1ccc(S(=O)(=O)N2CCOCC2)cc1C(=O)Nc1ccc2c(c1)OCO2 | 0 | 4 | -2 | -5 | 1 | -2
Cn1c(=O)cc(OCC(=O)NCCCN2CCN(Cc3ccccc3)CC2)c2ccccc21 | 0 | -3 | 39* | -3 | -1 | 0
COc1ccccc1CCNC(=O)c1cccc(S(=O)(=O)NCc2ccccc2)c1 | 1 | -3 | -5 | -6 | 0 | -3
O=C(OCC(=O)N1CCCc2ccccc21)c1cc(S(=O)(=O)N2CCOCC2)ccc1F | 2 | 0 | -3 | -2 | 6 | -1
Cc1cccc(CS(=O)(=O)Cc2ccc(C(=O)NCc3cccs3)o2)c1 | 1 | 2 | -1 | -3 | 3 | -3
Cc1ccc(NC(=O)CN2C(=O)N/C(=C\c3cccn3-c3cccc(C(=O)O)c3)C2=O)cc1 | 14 | 1 | 0 | 56 | 95 | 0
Cc1ccc(C)c(S(=O)(=O)N2CCCOC2CNC(=O)C(=O)NCCc2ccco2)c1 (centres undefined) | 0 | 3 | 69* | -9 | -4 | 1
CN1CCN(S(=O)(=O)c2cccc(C(=O)Nc3ccc(Br)cc3Br)c2)CC1 | 0 | 1 | -4 | -9 | 0 | -2
COc1ccc([N+](=O)[O-])c(O)c1C(C)=O | 0 | 0 | 1 | x | x | 0
CCn1cc(/C=C(\NC(=O)c2ccccc2)C(=O)NCCCN2CCOCC2)c2ccccc21 | 2 | -7 | -1 | -2 | -8 | -2
CCN(CC)S(=O)(=O)c1ccc2oc(Nc3ccc(OC)cc3)nc2c1 | -1 | 5 | -3 | -9 | -3 | 1
O=C(Nc1ccnn1C1CCN(Cc2ccc(CO)o2)CC1)c1ccccc1 | 1 | -1 | -1 | -8 | -4 | -1
O=C(CSc1nnnn1-c1cccc2ccccc12)Nc1ccc(N2CCOCC2)c(Cl)c1 | 0 | -4 | x | 4 | 4 | -1
CN(CC(=O)NC(=O)NC(C)(C)C)CC(=O)Nc1ccccc1Cl | 1 | 0 | -2 | -9 | -1 | -3
Cc1cc(C(=O)O)ccc1-n1c(C)cc(/C=C(/C#N)C(=O)Nc2ccccc2)c1C | 3 | 0 | 8 | 11 | 9 | -1
COc1cc(C2NC(=O)CCC2[N+](=O)[O-])cc(OC)c1OC (centres undefined) | -1 | -4 | 0 | 0 | 2 | 0
CCN(CC(=O)Nc1ccccc1OC)C(=O)c1cccc(-n2cccc2)c1 | -2 | -8 | -2 | -1 | -3 | -2
Cn1nnnc1SCc1ccc(C(=O)Nc2ccccc2F)cc1 | -1 | 0 | 0 | -5 | -1 | 0
SMILES | LANA DNA inh | Keap1-Nrf2 PPI | CAL PDZ FP-1 | APOBEC3G inh | A3A deaminase | CAL PDZ FP-2
Cc1ccc(NC(=O)Cc2ccccc2)cc1S(=O)(=O)N1CCOCC1 | 1 | -9 | 30* | -4 | -1 | 0
O=C(Nc1ccc(Cl)c([N+](=O)[O-])c1)c1ccc2c(c1)OCCO2 | -12 | -7 | 30* | -3 | 5 | 17
O=C(Nc1ccc(OC(F)F)cc1)c1cc[n+]([O-])cc1 | -2 | 1 | 1 | -12 | -3 | -2
CCOC(=O)c1cc([N+](=O)[O-])sc1N | -2 | -7 | 62* | -4 | 1 | -1
Cc1c(Cl)sn(-c2ccc(Cl)cc2)c1=O | 0 | -8 | 2 | 44* | -2 | 0
COc1ccc(F)cc1S(=O)(=O)Nc1cc2c3c(c1)CCC(=O)N3CCC2 | 0 | -4 | -2 | -6 | -3 | -3
CCN(CC)C(=O)Cn1cc(C(=O)C(=O)N2CCCc3ccccc32)c2ccccc21 | 1 | -2 | 2 | -6 | -1 | 0
COc1cccc(C(=O)N(Cc2ccc(N(C)C)cc2)C2CCS(=O)(=O)C2)c1 (centres undefined) | -1 | 3 | -6 | -3 | -2 | x
Nc1c(S(=O)(=O)c2cccs2)c2nc3ccccc3nc2n1/N=C/c1cccc(O)c1 | 3 | 1 | 49* | -7 | -3 | -2
CN(C(=O)c1ccnn1C)C1CCCN(Cc2ccccc2F)C1 (centres undefined) | 1 | -3 | 45* | -4 | 3 | 0
O=c1ccc2cc3c([nH]c4ccc(Br)cc43)oc-2c1O | 10 | 55* | 5 | 82 | 73 | 48*
O=c1ccc2[n+]([O-])c3ccc(O)cc3oc-2c1 | 50 | 101* | 71* | x | x | 43*
CCCS(=O)(=O)c1nc(S(=O)(=O)c2ccc(C)cc2)c(NCCCN2CCCC2=O)s1 | 0 | -5 | 42* | 0 | -4 | -1
COc1ccc(CCNC(=O)c2ccc(Br)cc2)cc1 | -1 | -4 | 42* | x | x | x
Cc1ccc(S(=O)(=O)N(C)C(C)CCc2ccco2)cc1 (centres undefined) | -1 | -4 | + | -3 | -4 | -1
CC(=O)c1ccc(N2CCN(S(=O)(=O)c3c(C(=O)N4CCCC4)c(C)n(C)c3C)CC2)cc1 | 2 | 0 | 80* | 3 | -4 | -1
CCn1c(COc2cccc3ccccc23)nnc1SCC(N)=O | 4 | -2 | 52* | -11 | -3 | -1
O=C(c1cc(COc2ccccc2)on1)N1CCCC(CN2CCOCC2)C1 (centres undefined) | 1 | 1 | 53* | -9 | -5 | -1
CCC(CC)NC(=O)COC(=O)c1ccc(OCC(=O)Nc2ccccc2OC)c(OC)c1 | -2 | -2 | 44* | -6 | -2 | 1
CN(C)CC(=O)c1c(N)n(Cc2ccccc2)c(=O)n(C)c1=O | 2 | 2 | 82* | -9 | 0 | -2
O=C(NS(=O)(=O)Nc1ccc(Br)cn1)c1c[nH]c2ccccc12 | 0 | 5 | -7 | -5 | -5 | -2
CCN1CCN(c2ccc(S(=O)(=O)N3CCOCC3)cc2NC(=O)C2CCC(C(C)(C)C)CC2)CC1 (centres undefined) | -1 | -2 | 73* | x | x | -1
CCc1ccccc1OCC(=O)Nc1ccc(F)c(S(=O)(=O)N2CCOCC2)c1 | x | x | 31* | -3 | 0 | 0
S=C(NCc1ccco1)Nc1ccc(Oc2ccccc2)cc1 | 0 | -2 | -2 | 2 | 2 | -1

High-throughput results as filed in PubChem BioAssay.
